A short description of data set [1]: Oral bioavailability in ICR mouse at 10 mg/kg administered via gavage by UV-UPLC analysis. The format is ADME, organism-based. Particulars: in vivo.
Data set [2] deals with Staphylococcus epidermidis. Put plainly: Antibacterial activity against Staphylococcus epidermidis ATCC 35547 measured after 16 to 20 hrs by microdilution method. The format is functional. A digest of the protocol: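 CLSI broth microdilution; two-fold serial compound dilutions in triplicate in cation-adjusted Mueller–Hinton broth with 2% NaCl, inoculum 5 × 10^5 CFU/mL; 37 °C for 16–20 h; MIC = lowest concentration with no visible growth.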

A short description of data set [3]: AUC (0 to infinity) in ICR mouse at 10 mg/kg, iv by UV-UPLC analysis. Particulars: in vivo. Also on record: dose 10 mg/kg, time infinity, route intravenous. The format is ADME, organism-based. A digest of the protocol:
(§1)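 Female ICR mice, 6–8 weeks old, 20–25 g. Each received 50 μL by tail-vein injection (5 or 10 mg/kg) of a filter-sterilized 2 or 4 mg/mL solution in 20% DMSO/10% Tween-80/70% water. Terminal blood was collected and plasma harvested by centrifugation. Plasma was precipitated with acetonitrile containing internal standard, and the supernatant was analyzed by C18 UPLC with UV detection at 285 nm.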

Data set [4] has as its system Staphylococcus haemolyticus. Description: Antibacterial activity against Staphylococcus haemolyticus ATCC 29970 measured after 16 to 20 hrs by microdilution method. The format is functional. An outline of the steps: (§2)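 CLSI broth microdilution: two-fold serial dilutions in triplicate in cation-adjusted Mueller–Hinton broth with 2% NaCl, inoculum 5 × 10^5 CFU/mL, incubated at 37 °C for 16–20 h. MIC is the lowest concentration preventing visible growth.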

Data set [5] can be described thus: AUC (0 to last) in ICR mouse at 10 mg/kg, po administered via gavage by UV-UPLC analysis. The format is ADME, organism-based. Also on record: dose 10 mg/kg, time 0 - last, route oral. As to conditions: in vivo.
Data set [6] has as its system Staphylococcus aureus. Description: Potentiation of piperacillin and tazobactam-induced bactericidal activity against methicillin resistant Staphylococcus aureus NRS70 infected in ICR mouse model of neutropenic thigh infection assessed as log reduction in bacterial count in thigh at 40 mg/kg, sc administered at 8 hrs interval for 3 times starting from 1 hr post infection and measured 24 hrs post infection. The format is functional. An outline of the steps: (§3)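 Neutropenic ICR mouse thigh model as above (cyclophosphamide 200 mg/kg ip days −4 and −1; NRS70 1 × 10^6 CFU/mL, 0.1 mL im right thigh); compound given with piperacillin 12 mg/kg plus tazobactam 1.5 mg/kg, sc in 10% DMSO/90% water every 8 h ×3 from 1 h; thigh CFU at 24 h; n = 8; mean ± SEM, ANOVA/Tukey.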

Data set [7] can be described thus: Elimination half life in ICR mouse at 10 mg/kg, iv by UV-UPLC analysis. The format is ADME, organism-based. As to conditions: in vivo. A digest of the protocol:
as §1

The subject of data set [8] is Staphylococcus aureus. Put plainly: Bacteriostatic activity against clindamycin/erythromycin/spectinomycin-resistant mec-positive Staphylococcus aureus NRS70 assessed as log reduction in bacterial count at 0.5 to 16 times MIC by time-kill assay. The format is functional.
The test system of data set [9] is Staphylococcus aureus. Put plainly: Bactericidal activity against methicillin resistant Staphylococcus aureus NRS70 infected in ICR mouse model of neutropenic thigh infection assessed as log reduction in bacterial count in thigh at 20 mg/kg, sc administered at 8 hrs interval for 3 times starting from 1 hr post infection and measured 24 hrs post infection. The format is functional. A digest of the protocol: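 Female ICR mice (6–8 weeks, 20–25 g) made neutropenic with cyclophosphamide 200 mg/kg ip at 4 and 1 days pre-infection; 0.1 mL NRS70 at 1 × 10^6 CFU/mL in brain heart infusion injected into right thigh; drug in 10% DMSO/90% water sc every 8 h ×3 from 1 h post-infection; thigh CFU counted at 24 h; n = 8/group; mean ± SEM, one-way ANOVA with Tukey test.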

Data set [10] concerns Staphylococcus aureus. Description: Antibacterial activity against Staphylococcus aureus ATCC 29213 measured after 16 to 20 hrs in presence of bovine serum albumin by microdilution method. The format is functional. An outline of the steps:
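S. aureus ATCC29213 MIC was run by CLSI microdilution in cation-adjusted Mueller–Hinton broth plus 2% NaCl, with and without 0.5% bovine serum albumin. Compounds were two-fold serially diluted in triplicate, inoculum was 5 × 10^5 CFU/mL, and plates were incubated at 37 °C for 16–20 h. The endpoint was the lowest concentration with no visible growth.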

Another data set has as its system Streptococcus pneumoniae. Put plainly: Antibacterial activity against Streptococcus pneumoniae ATCC 49619 measured after 16 to 20 hrs by microdilution method. The format is functional. An outline of the steps: as §2
Data set [11] concerns Staphylococcus aureus. Put plainly: Potentiation of piperacillin and tazobactam-induced bactericidal activity against methicillin resistant Staphylococcus aureus NRS70 infected in ICR mouse model of neutropenic thigh infection assessed as log reduction in bacterial count in thigh at 20 mg/kg, sc administered at 8 hrs interval for 3 times starting from 1 hr post infection and measured 24 hrs post infection. The format is functional. A digest of the protocol: as §3

The nature of data set [12]: Volume of distribution in ICR mouse at 10 mg/kg, iv by UV-UPLC analysis. The format is ADME, organism-based. As to conditions: in vivo. A digest of the protocol:
as §1

Converted amounts (≈) assume the structure as drawn.

In turn, `N#Cc1ccc(/C=C/c2nc3ccccc3c(=O)n2-c2cc(C(=O)O)ccc2F)cc1` registered a F in data set [1] of 65%. The MIC in [2] was found to be 0.25 mg/L (≈ 0.608 µM); in data set [4], 4 mg/L (≈ 9.72 µM); in the data set with Staphylococcus aureus [10], 2 mg/L; in the data set on Streptococcus pneumoniae it was 8 mg/L (≈ 19.4 µM). The compound further showed an AUC(0-inf) in data set [3] of 22 µg·h/mL. Moreover, the AUClast in [5] was found to be 840 µg·min/mL. Moreover, the “log(activity)” value in the data set on Staphylococcus aureus [6] is listed as 1.33; in the data set with Staphylococcus aureus [8], less than 3; in the data set with Staphylococcus aureus [9], 0.47; with Staphylococcus aureus [11] it was 0.75. For the same compound, the “beta t1/2” value in data set [7] turned out to be 13.7 h. The same compound had a Vd in data set [12] of 0.19 L/kg.

These data come from ChEMBL document CHEMBL4342526, “Exploration of the Structural Space in 4(3H)-Quinazolinone Antibacterials” (J Med Chem, 2020).
